MT stabilize HCS: microtubule stabilizers in HeLa cells. HeLa tubulin immunostaining HCS, 24 h; share of cells brighter than vehicle mean+2SD. % tubulin-high responders, % at 10 µM. 0.83% of 200,000 active;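 active = plate Z-score above 3 for both tubulin-high and condensed-nucleus cell shares, with cell loss under 80%, at 10 µM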;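 also: anti alpha tubulin signal scored within the nucleus-defined area of each cell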
DTT redox prof: compounds producing H2O2 with reducing agent – biochemical, NIH compound library profiling, artefact control for MLSCN library redox annotation, primary screen; DTT-dependent redox cycling H2O2, phenol red/HRP absorbance; 100% = 100 µM peroxide control, 0% = buffer; activation, % at 10 µM; 0.03% of 200,000 active;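 active = activation of at least 50% relative to the plate's high and low controls in the primary single-dose screen; inactive = activation below 50%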;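 also: compound incubated with DTT at 0.8 mM final as the reducing agent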
bCat nuc transl: beta-catenin nuclear translocation modulation; nuclear translocation activity, % at 5 µM; 0.3% of 190,000 active; HeLa beta-catenin nuclear translocation, immunofluorescence imaging; AID 1665;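 active = nuclear translocation activity above 50% at 5 µM, with a well cell count of 50 or more; inconclusive = wells under 50 cells across six images, flagged as toxic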;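 also: per-cell ratio of nuclear to cytoplasmic median beta-catenin stain intensity; plate controls were DMSO negative control for no effect and GSK-3 inhibitor IX positive control for full effect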
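test system = HeLa cells, endogenous beta-catenin | dosing = single 5 µM dose plus 0.02–20 µM confirmation series | times = compound treatment 24 h, 37°C, 5% CO2 | technique = beta-catenin immunofluorescence imaging with DAPI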
KCC2 mod: modulators of human KCC2 chloride dependent transport. KCC2 cells, thallium flux FluoZin-2 fluorescence. 2.2% of 190,000 active. B-score of Tl+ flux slope (higher = more flux/activation; lower = inhibition) at 10 µM. Q9H2X9;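 active = thallium flux slope and its plate-corrected score both differing from the plate sample mean at a set confidence after two filtering rounds, in either direction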;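 also: slope of fluorescence scaled to starting intensity during 10 to 20 s after thallium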
Target sequence (Q9H2X9 whole entry, looked up): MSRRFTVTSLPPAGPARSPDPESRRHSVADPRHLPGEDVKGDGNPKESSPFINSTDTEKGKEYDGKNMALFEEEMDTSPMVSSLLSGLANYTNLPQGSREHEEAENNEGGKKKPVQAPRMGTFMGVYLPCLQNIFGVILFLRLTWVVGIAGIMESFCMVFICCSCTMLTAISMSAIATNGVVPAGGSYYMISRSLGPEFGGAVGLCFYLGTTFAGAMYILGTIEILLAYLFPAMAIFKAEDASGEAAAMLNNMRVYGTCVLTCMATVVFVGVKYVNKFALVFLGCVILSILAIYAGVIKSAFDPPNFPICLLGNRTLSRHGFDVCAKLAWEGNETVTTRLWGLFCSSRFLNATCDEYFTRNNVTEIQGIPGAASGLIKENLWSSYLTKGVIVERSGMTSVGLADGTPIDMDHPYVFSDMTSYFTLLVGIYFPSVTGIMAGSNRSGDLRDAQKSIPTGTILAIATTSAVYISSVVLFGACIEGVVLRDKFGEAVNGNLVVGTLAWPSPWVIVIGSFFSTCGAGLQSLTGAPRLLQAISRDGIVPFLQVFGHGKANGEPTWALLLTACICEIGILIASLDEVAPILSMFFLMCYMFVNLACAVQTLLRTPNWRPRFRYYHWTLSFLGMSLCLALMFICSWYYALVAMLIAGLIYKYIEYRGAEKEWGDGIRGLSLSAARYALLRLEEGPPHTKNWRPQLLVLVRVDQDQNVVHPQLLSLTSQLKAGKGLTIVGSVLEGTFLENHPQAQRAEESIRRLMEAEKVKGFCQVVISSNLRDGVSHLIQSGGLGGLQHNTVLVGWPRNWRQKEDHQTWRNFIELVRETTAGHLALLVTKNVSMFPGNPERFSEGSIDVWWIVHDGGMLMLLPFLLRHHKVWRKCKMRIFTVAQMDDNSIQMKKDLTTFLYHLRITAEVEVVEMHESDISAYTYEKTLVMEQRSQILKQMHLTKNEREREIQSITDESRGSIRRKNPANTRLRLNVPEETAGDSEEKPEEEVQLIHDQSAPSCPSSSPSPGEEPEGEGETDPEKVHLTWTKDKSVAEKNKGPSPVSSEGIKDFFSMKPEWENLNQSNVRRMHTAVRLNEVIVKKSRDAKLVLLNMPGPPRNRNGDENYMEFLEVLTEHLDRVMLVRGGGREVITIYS
ROMK primary: modulates human ROMK potassium channel activity | 2% of 130,000 active | B-score at 10 µM | Tet-inducible ROMK, thallium flux fluorescence; actives lie on both sides;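 active = signal ratio slope over the read window, or its plate-corrected B-score, at least 3 SD from the plate mean, either direction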;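 also: B-score of the F/F0 ratio slope over 7 to 12 s after thallium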
KCC2 sec1: KCC2 (human) modulation, secondary assay; shares compounds with KCC2 mod; HEK293-KCC2, thallium flux, FluoZin2 fluorescence; hits give high values; normalised thallium flux (F/F0 slope) at 10 µM; 15% of 3,700 active;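 active = thallium flux slope above the same plate's solvent-only control mean plus 3 SD; inconclusive = the two replicate wells disagree; inactive = no significant difference from solvent-only control wells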
KCC2 bumet counter: thallium flux persisting under bumetanide in KCC2 cells, counter-screen secondary assay; shares compounds with KCC2 mod; HEK293-KCC2 + bumetanide/ouabain, thallium flux FluoZin2; hits give high values; normalized thallium flux at 10 µM; 49% of 3,700 active; AID 1714;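 active = thallium entry rate above the same plate's blocked-transporter control wells by more than 3 SD; inconclusive = the two repeat wells disagree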;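 also: raw slope of fluorescence over initial fluorescence between 10 and 20 s after thallium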
KCC2 sec2: KCC2 (human) modulation, second secondary assay; shares compounds with KCC2 mod; HEK293-KCC2, thallium flux FluoZin2 fluorescence; actives lie on both sides; F/F0 rise rate, 10–20 s post-thallium; normalized thallium flux at 10 µM; 23% of 3,700 active;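 active = thallium flux slope more than 3 SD above or below the plate's solvent-only control mean, mostly below; inconclusive = the two repeat wells disagreed; inactive = no significant shift from solvent-only controls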;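 also: raw slope with 0.1% DMSO as baseline and bumetanide as block control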
HEK counter1: acts in parental HEK cells, KCC2 counter-screen; shares compounds with KCC2 mod; HEK293 parental cells, thallium flux FluoZin2, ouabain; baseline-ratio fluorescence slope, 10–20 s after thallium; thallium flux rate (normalised fluorescence) at 10 µM; 46% of 3,700 active;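 active = thallium flux rate significantly above the same plate's solvent-only control wells, beyond their mean plus 3 SD; inconclusive = the two replicate wells gave conflicting results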
KCC2 ouabain: KCC2 (human) modulation, ouabain retest; shares compounds with KCC2 mod; HEK293-KCC2, thallium flux FluoZin2 fluorescence; bidirectional: low = inhibitor, high = activator; raw Tl+ flux slope (below DMSO = inhibition, above = activation) at 10 µM; 48% of 3,700 active; AID 1717;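 active = thallium flux slope beyond 3 SD from same-plate DMSO control mean in most replicates, usually higher, sometimes lower; inconclusive = repeat tests gave conflicting results; inactive = no significant difference from controls in most replicates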;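 also: slope of initial-normalized fluorescence between seconds 10 and 20 after thallium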
HEK counter2: acts in parental HEK cells, second KCC2 counter-screen; shares compounds with KCC2 mod; 33% of 3,700 active; thallium flux slope at 10 µM; HEK293 parental, thallium flux FluoZin-2 fluorescence slope;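 active = thallium flux slope above the same plate's solvent-control mean plus 3 SD in both duplicate wells; inconclusive = duplicate wells that disagreed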;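 also: run without ouabain in cells lacking the KCC2 cotransporter; slope of fluorescence scaled to its starting value between 10 and 20 s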
* hit, by the source's call; ? = inconclusive; . = no result given. Shown are actives, neighbours in structure and some others; about 3.7% of the full set was active somewhere.

SMILES | MT stabilize HCS | DTT redox prof | bCat nuc transl | KCC2 mod | ROMK primary | KCC2 sec1 | KCC2 bumet counter | KCC2 sec2 | HEK counter1 | KCC2 ouabain | HEK counter2
Cc1cccc(NC(=O)Nc2ccc(C)c(C)c2)n1 | 2 | 1 | -3 | 5.7* | 0.26 | 0.0092 | 0.0054 | 0.038 | 0.0074 | 0.021 | 0.011
Cc1ccc(/C=N/n2c(-c3ccc(Cl)cc3)n[nH]c2=S)o1 | . | . | 0 | 7.9* | 0.67 | 0.016* | 0.035* | 0.038 | 0.011* | 0.026 | ?
COc1ccc(S(=O)(=O)N2CCC(C(=O)N3CCc4ccccc4C3)CC2)cc1C | 1 | 0 | -5 | -3.5* | -2.2 | 0.007 | 0.0049 | 0.024* | 0.0076 | 0.015* | 0.01
CSC(=S)N/N=C/c1ccc(Br)cc1 | 1 | -1 | -2 | 68* | 2 | 0.026* | 0.088* | 0.048* | 0.037* | 0.046* | 0.038*
CCOC(=O)c1c(C)[nH]c(C(=O)OCC(=O)c2c(N)n(C)c(=O)n(C)c2=O)c1C | 8 | 0 | -5 | 0.23 | . | . | . | . | . | . | .
O=C(CO/N=C/c1ccc(OC(F)F)cc1)NC1CCCCCC1 | 4 | -4 | 0 | -1.6 | -0.16 | . | . | . | . | . | .
CCOC(=O)C1(CCOC)CCN(C(C)CCc2ccc(OC)cc2)CC1 (stereo not drawn) | 1 | 0 | -1 | -0.43 | 0.059 | . | . | . | . | . | .
c1ccc(OCc2nn3c(Cn4nnc5ccccc54)nnc3s2)cc1 | 3 | 0 | . | -2.6* | -1 | 0.0072 | 0.0042 | 0.027 | 0.0075 | 0.015* | 0.0099
CC(C)Oc1ccc(CNC(=S)N/N=C/c2ccc([N+](=O)[O-])cc2)cc1 | 3 | -2 | -2 | 3.6* | . | 0.0093 | 0.0068 | 0.034 | 0.0038 | 0.021 | 0.012
S=c1[nH]nc(COc2ccc(Cl)cc2)o1 | 4 | 0 | -6 | -6.1* | . | 0.0072 | ? | 0.022* | 0.0081 | ? | 0.011
O=[N+]([O-])c1ccc2[nH]c(O)c(N=NC3CS(=O)(=O)CC3O)c2c1 (stereo not drawn) | . | . | 1 | -0.11 | . | . | . | . | . | . | .
O=C(Nc1nnc(SCc2ccc(F)cc2)s1)c1ccccn1 | 2 | -1 | 0 | 44* | -0.0042 | 0.0066 | 0.039* | ? | 0.036* | 0.036* | 0.027*
O=C(NC(=S)NCCC1=CCCCC1)c1cccnc1 | 2 | 0 | 0 | 14* | -0.48 | 0.0098 | 0.036* | 0.031 | 0.013* | ? | 0.011*
COc1cc(/C=C2\SC(=O)NC2=O)ccc1Oc1ccc([N+](=O)[O-])cc1[N+](=O)[O-] | 5 | 5 | 4 | -4.2* | 2 | 0.0074 | 0.01* | 0.028 | 0.0071 | 0.018 | 0.011
O=C1OC(Nc2ccc(F)cc2F)c2ccccc21 (stereo not drawn) | 3 | 0 | -8 | . | 0.2 | 0.0066 | 0.005 | 0.027 | 0.0077 | 0.019 | 0.011
Oc1ccccc1/C=N/NC(=S)NC1CC2C=CC1C2 (stereo not drawn) | . | . | 7 | 18* | . | ? | 0.052* | 0.034 | 0.025* | 0.031 | 0.014*
CC(C)CCN1CCN(Cc2ccc(C#CCCO)cc2)CC1CCO (stereo not drawn) | 3 | -1 | 1 | 5.3* | . | 0.017 | 0.0043 | 0.032 | 0.0081 | 0.018 | 0.01
Cc1ccc(S(=O)(=O)N(C)C)cc1-n1c(SCC(=O)Nc2ccc(F)c(F)c2F)nc2ccccc2c1=O | 6 | -1 | -1 | -1.1 | . | . | . | . | . | . | .
Cc1ccc2cc(C)c3nnc(SCc4ccc(C(=O)O)cc4)n3c2c1C | . | . | -2 | 3.1* | 1.9 | 0.0068 | 0.0087* | 0.036 | 0.011* | 0.023 | 0.013*
CCNC(=O)COC(=O)c1cccc(Br)c1 | . | . | 0 | -0.014 | . | . | . | . | . | . | .
CCCCCC(=O)NNC(=O)c1c(O)c2ccccc2n(CC)c1=O | 3 | 0 | 1 | 3.5* | 1.5 | 0.0062 | 0.014* | 0.033 | 0.013* | ? | 0.015*
Cc1[nH]c2ccccc2c1-c1csc(NC(=O)CSCCO)n1 | 4 | 0 | 1 | -1.7 | 0 | . | . | . | . | . | .
COc1ccc(C)cc1NS(=O)(=O)c1cccc2nonc12 | 7 | -2 | . | 6.5* | . | 0.011 | 0.019* | 0.033 | 0.0075 | 0.027 | ?
Brc1cc(Br)cc(CN2CCSCC2)c1 | . | . | -1 | -0.67 | 0.79 | . | . | . | . | . | .
CCOc1ccc2c(c1)c(N=NC(N)=S)c(O)n2C | . | . | 0 | 8.2* | -0.072 | ? | 0.035* | 0.039 | 0.015* | 0.027 | 0.012*
SMILES | MT stabilize HCS | DTT redox prof | bCat nuc transl | KCC2 mod | ROMK primary | KCC2 sec1 | KCC2 bumet counter | KCC2 sec2 | HEK counter1 | KCC2 ouabain | HEK counter2
CC(C)(CC(=O)O)CC(=O)Nc1ccc(Cl)c(Cl)c1 | . | . | -2 | -0.57 | 0.14 | . | . | . | . | . | .
C=CCNC(=S)N/N=C/c1ccc(C(F)(F)F)cc1 | 2 | -3 | 2 | 3.5* | -2 | 0.012 | 0.016* | 0.036 | ? | ? | ?
O=C1CCCC2=C1C(c1cccs1)Nc1ccc3ncccc3c12 (stereo not drawn) | 4 | -8 | 1 | -0.92 | . | . | . | . | . | . | .
CS(=O)(=O)Nc1ccc(C(=O)Nc2cccc([N+](=O)[O-])c2)cc1 | 4 | -1 | -1 | -0.15 | -0.016 | . | . | . | . | . | .
CN1CC(=O)N2[C@H](c3ccc4c(c3)OCO4)c3[nH]c4ccccc4c3C[C@@H]2C1=O | . | . | -6 | -0.96 | . | . | . | . | . | . | .
O=C(CCS(=O)(=O)c1ccc(Br)s1)NC1CCCC1 | 2 | 0 | . | . | 1.6 | 0.0064 | 0.0049 | 0.03 | 0.008 | 0.019 | 0.011
CC(C(=O)N=c1sc2ccccc2n1C)N1C(=O)C2CC=CCC2C1=O (stereo not drawn) | 6 | 0 | -5 | . | . | 0.0072 | ? | ? | 0.0073 | ? | 0.011
Cc1ccc(-c2nnn(C/C(N)=N/O)n2)cc1 | 1 | 0 | 0 | 0.21 | -1 | . | . | . | . | . | .
COc1ccc(CCN2C(=O)CCC2(C)C(=O)NC2CCCC2)cc1OC (stereo not drawn) | 3 | -1 | -1 | 0.36 | -0.4 | . | . | . | . | . | .
Cc1ccc(-c2ccc(CCC(=O)O)n2C(C)C)cc1 | 6 | 0 | . | -4.4* | . | 0.0092 | 0.0067 | 0.029 | 0.0068 | 0.021 | 0.0096
Cc1cccc(CN2CCN(Cc3cccc(-n4cccn4)c3)CC2CCO)n1 (stereo not drawn) | 2 | 0 | 0 | -0.023 | 0.011 | . | . | . | . | . | .
COc1ccc(NC(=O)c2ccc(COc3ccccc3)o2)cc1 | 2 | 0 | -1 | -4.4* | . | 0.0073 | 0.0048 | 0.029 | 0.0064 | ? | 0.0098
